{"data": "Measurements gathered from unrelated publications", "target": "High affinity nerve growth factor receptor (NTRK1, Homo sapiens, UniProt P04629)", "note": "Each line is one published result; the experiments were not run side by side."}
{"Structure (SMILES)": "O=C(Nc1cccc(C(=O)Nc2ccc3[nH]ncc3c2)c1)Nc1ccccc1Cl", "test": "enzyme activity, inhibitor, FRET", "setting": "1 µM", "measurement": "inhibition", "value": "37.7%"}
{"Structure (SMILES)": "CCS(=O)(=O)c1cc2cc(C[C@](O)(CC(C)(C)c3ccc(F)cc3C(N)=O)C(F)(F)F)[nH]c2cn1", "test": "cell-free assay, competition with immobilised ligand", "setting": "1 µM", "measurement": "remaining binding", "value": "82%"}
{"Structure (SMILES)": "CN(C)C1CCN(CC#Cc2nn(C3CCCC3)c3nc(NCc4ccccc4)ncc23)C1 (centres unmarked)", "test": "enzyme activity, inhibitor, FRET", "setting": "1 µM", "measurement": "inhibition", "value": "17%"}
{"Structure (SMILES)": "CCCOc1ccc([C@H]2[C@H](C(=O)O)[C@@H](c3ccc4c(c3)OCO4)CN2CC(=O)Nc2c(CC)cccc2CC)cc1", "test": "cell-free assay, competition with immobilised ligand", "setting": "1 µM", "measurement": "remaining binding", "value": "84%"}
{"Structure (SMILES)": "CC(C)(C)c1nc(-c2cccc(NS(=O)(=O)c3c(F)cccc3F)c2F)c(-c2ccnc(N)n2)s1", "test": "enzyme activity, inhibitor, radiometric", "setting": "1 µM", "measurement": "remaining activity", "value": "78%"}
{"Structure (SMILES)": "N#CCCc1ccc2c(c1)-c1[nH]c3ccc([N+](=O)[O-])cc3c1CC(=O)N2", "test": "cell-free assay", "setting": "0.5 µM", "measurement": "remaining signal", "value": "115%"}
{"Structure (SMILES)": "O=C(Nc1cnn(-c2csc(C(=O)NC3COC3)c2)c1)Nc1ccccc1Cl", "test": "enzyme activity, inhibitor", "setting": "5 µM", "measurement": "remaining activity", "value": "100%"}
{"Structure (SMILES)": "O=C(Cc1ccc(C(F)(F)F)cc1)Nc1cccc(C(=O)Nc2ccc3[nH]ncc3c2)c1", "test": "enzyme activity, inhibitor, FRET", "setting": "1 µM", "measurement": "inhibition", "value": "46%"}
{"Structure (SMILES)": "CN([C@@H]1CCc2c(CC(=O)O)c3cc(S(C)(=O)=O)ccc3n2C1)S(=O)(=O)c1ccc(F)cc1", "test": "cell-free assay, competition with immobilised ligand", "setting": "1 µM", "measurement": "remaining binding", "value": "100%"}
{"Structure (SMILES)": "O=C(Nc1ccc(I)cc1)Nc1cccc(C(=O)Nc2ccc3[nH]ncc3c2)c1", "test": "enzyme activity, inhibitor, FRET", "setting": "1 µM", "measurement": "inhibition", "value": "47.4%"}
{"Structure (SMILES)": "FC(F)(F)Oc1cccc(-c2cnc3ccc(-c4ccncc4)nn23)c1", "test": "enzyme activity, inhibitor, radiometric", "setting": "5 µM", "measurement": "activity vs control", "value": "15%"}
{"Structure (SMILES)": "O=C(NCc1ncc(C(F)(F)F)cc1Cl)c1ccc2c(c1)C1(CCS(=O)(=O)CC1)[C@@H](C1CC1)N2S(=O)(=O)c1ccc(F)cc1", "test": "cell-free assay, competition with immobilised ligand", "setting": "1 µM", "measurement": "remaining binding", "value": "75%"}
{"Structure (SMILES)": "CCN(CC)CCNC(=O)c1c(C)[nH]c(/C=C2\\C(=O)Nc3ccc(F)cc32)c1C", "test": "enzyme activity, inhibitor", "setting": "1 µM", "measurement": "remaining activity", "value": "2%"}
{"Structure (SMILES)": "CN(c1nccc(-c2cnn3ncccc23)n1)C1CC1", "test": "cell-free assay", "setting": "1 µM", "measurement": "remaining signal", "value": "100%"}
{"Structure (SMILES)": "O=C(Nc1ccc2[nH]ncc2c1)c1cccc(NC(=S)Nc2cc(C(F)(F)F)cc(C(F)(F)F)c2)c1", "test": "enzyme activity, inhibitor, FRET", "setting": "1 µM", "measurement": "inhibition", "value": "51.3%"}
{"Structure (SMILES)": "COc1ccc2c(c1)O[C@H](c1ccc(OC)c(OC)c1)C[C@@H]2NC(=O)C1(c2ccc3c(c2)OC(F)(F)O3)CC1", "test": "cell-free assay, competition with immobilised ligand", "setting": "1 µM", "measurement": "remaining binding", "value": "100%"}
{"Structure (SMILES)": "CCN(CC)c1ccc(C2=NNC(=O)CC2C)cc1[N+](=O)[O-] (centres unmarked)", "test": "enzyme activity, inhibitor", "setting": "10 µM", "measurement": "remaining activity", "value": "118%"}
{"Structure (SMILES)": "Cc1c(NC(=O)c2cc(C(N)=O)nc3cc(F)ccc23)c(C(F)(F)F)nn1Cc1ccc(C#N)cc1", "test": "cell-free assay, competition with immobilised ligand", "setting": "1 µM", "measurement": "remaining binding", "value": "83%"}
{"Structure (SMILES)": "O=C1Nc2ccc(Cl)cc2C1=Cc1cc(Cl)c(O)c(Cl)c1", "test": "cell-free assay", "setting": "0.5 µM", "measurement": "remaining signal", "value": "87.4%"}
{"Structure (SMILES)": "Cc1ccc(C(=O)Nc2ccc(CN3CCN(C)CC3)c(C(F)(F)F)c2)cc1C#Cc1cnc2cccnn12", "test": "cell-free assay", "setting": "23.5 nM", "measurement": "remaining signal", "value": "26%"}
{"Structure (SMILES)": "Cc1ccc(NC(=O)c2ccc(C)c(C(F)(F)F)c2)cc1C#Cc1nn(C2CCC(O)CC2)c2ncnc(N)c12 (centres unmarked)", "test": "cell-free assay", "setting": "10 µM", "measurement": "remaining signal", "value": "72%"}
{"Structure (SMILES)": "Cc1ccc(C(=O)NCc2ccsc2)cc1C#Cc1cn(C(C)C)c2ncnc(N)c12", "test": "enzyme activity, inhibitor", "setting": "1 µM", "measurement": "activity vs control", "value": "74%"}
{"Structure (SMILES)": "O=C(Nc1ccc(Br)cc1)Nc1cccc(C(=O)Nc2ccc3[nH]ncc3c2)c1", "test": "enzyme activity, inhibitor, FRET", "setting": "1 µM", "measurement": "inhibition", "value": "50.5%"}
{"Structure (SMILES)": "Cc1[nH]c(/C=C2\\C(=O)Nc3ccc(F)cc32)c(C)c1C(=O)N[C@H]1CCN(C(=O)N(C)C)C1", "test": "enzyme activity, inhibitor", "setting": "1 µM", "measurement": "remaining activity", "value": "5%"}
{"Structure (SMILES)": "CS(=O)(=O)N1CCCC(NC(=O)[C@H](CCC2CCCCC2)NC(=O)c2ccc(CNc3ncnc4c3nnn4-c3ccccc3)cc2)C1 (some centres unmarked)", "test": "cell-free assay, competition with immobilised ligand", "setting": "0.1 µM", "measurement": "remaining binding", "value": "100%"}
{"Structure (SMILES)": "O=C(Nc1ccc2[nH]ncc2c1)c1cccc(NC(=S)Nc2ccc(F)cc2F)c1", "test": "enzyme activity, inhibitor, FRET", "setting": "1 µM", "measurement": "inhibition", "value": "67.3%"}
{"Structure (SMILES)": "Cc1cnc(NC2CCOCC2)nc1-n1cnc(C(=O)NC(CN)c2cc(F)cc(Cl)c2)c1 (centres unmarked)", "test": "enzyme activity, inhibitor, radiometric", "setting": "1 µM", "measurement": "remaining activity", "value": "100%"}
{"Structure (SMILES)": "CCC(=N\\O)/C(C)=C/c1ccc(F)cc1", "test": "cell-free assay, competition with immobilised ligand", "setting": "1 µM", "measurement": "remaining binding", "value": "83%"}
{"Structure (SMILES)": "FC(F)c1nc2ccccc2n1-c1nc(N2CCOCC2)nc(N2CCOCC2)n1", "test": "enzyme activity, inhibitor", "setting": "10 µM", "measurement": "remaining activity", "value": "83%"}
